Experimental data from PubChem BioAssay.
Values without a mark were called inactive. Results filed as inconclusive are left out. The source made the active and inactive calls.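 Rule for the calls, unless noted: active = growth inhibition above 25% in both replicates, a cutoff set 3 SD above the mean; inconclusive = above 25% in only one replicate; inactive = the rest.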

Experiments:
[1] = OD615 S. cerevisiae growth inhibition, permissive medium, pilot counter-assay, permissive growth control for S. cerevisiae lifespan shortening project (AID 705); conditions: OD615, 24 h, at 10 µM, stronger effect = higher value
Procedure, shortened: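 Test system: Saccharomyces cerevisiae strain carrying genetically modified DeaD replicative-lifespan system; buffer or medium: SC raffinose/galactose permissive medium; dosing: one dose 10 µM, DMSO 0.25% final; times: 24 h exposure, 30 °C; measured by: OD at 615 nm; read-out basis: growth inhibition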

[2] = Restrictive medium S. cerevisiae growth inhibition, OD615, pilot screen of yeast lifespan reduction project, restrictive growth control (AID 706;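 active = growth inhibition above a set limit, 3 SD over mean compound inhibition, in both replicates, cut at about 43% in these data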;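 note: modified DeaD lifespan yeast strain shifted to restrictive glucose medium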); conditions: OD615, 48 h, at 10 µM, stronger effect = higher value
Procedure, shortened: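 material = engineered S. cerevisiae DeaD strain | buffer or medium = glucose-based CSMM-D restrictive medium | dosing = one concentration, 10 µM final, 0.25% DMSO | schedule = 4 h pre-growth plus 48 h compound exposure, 30 °C | detection = OD615 absorbance reading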

[3] = viability gain of MRP-1-high H69AR cells under doxorubicin, pilot screen, MRP-1 activator project, CellTiter-Glo, duplicate (AID 807;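 active = viability increase at or above a cutoff of the median across tested compounds plus 3 SD, cut at about 8.5% in these data, passing the limit was not always enough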;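 note: compound pretreatment 18-22 h then 72 h combined with doxorubicin; 0% = doxorubicin alone and 100% = vehicle without doxorubicin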); conditions: H69AR viability with doxorubicin, CellTiter-Glo luminescence; at 10 µM; stronger effect = higher value
[4] = growth suppression of beta-catenin knockout HCT116, pilot screen, human colon tumor cells (AID 823;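 active = cell viability at or below a set limit in both duplicate runs, the limit being the all-compound median minus 4 SD, cut at about 23% in these data, passing the limit was not always enough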;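 note: 0% = wells killed by 20 µM Hyamine and 100% = untreated DMSO cell wells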); conditions: CellTiter-Glo, 60 h, at 10 µM, stronger effect = lower value
[5] = growth suppression of PTEN-deleted HCT116, pilot screen, cell-based, HCT116 clonal line, CellTiter-Glo (AID 824;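 active = viability at or below 27.92% in each of two runs, the all-compound median minus 4 SD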;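 note: 0% = 20 µM Hyamine control and 100% = vehicle cell control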); conditions: 60 h, at 10 µM, stronger effect = lower value
[6] = inhibitors of the yeast RAM network, pilot screen, dse1pr::URA3 reporter, 5-FOA selection (AID 869;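 active = inhibition over a set limit, the all-compound mean plus 3 SD, in both replicate runs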;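 note: 0% = DMSO wells with no growth and 100% = 10 µM 1-NA-PP1 with full growth; RAM network block rescues cells from 5-FOA so hits raise OD615 growth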); conditions: S. cerevisiae dse1pr::URA3 5-FOA growth, OD615, 2 d; at 10 µM; stronger effect = higher value; strain carries analog-sensitive mutant Cbk1 kinase
[7] = RAM signaling pathway blockade in yeast – S. cerevisiae, Pdr1DBD-CYC8 efflux-inhibited sensitized strain, primary screen (AID 1298;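 active = RAM network inhibition above 8.4% in each of two replicates, 3 SD over the compound average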;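 note: 0% = DMSO untreated cells without growth and 100% = 10 µM 1-NA-PP1 full growth; higher means more yeast growth rescued from 5-FOA killing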); conditions: S. cerevisiae cbk1-as DSE1-URA3 strain, 5-FOA growth OD615, 2 d; at 50 µM; stronger effect = higher value

Compound | growth inhibition [1] | growth inhibition [2] | viability increase [3] | viability [4] | viability [5] | inhibition [6] | RAM network inhibition [7]
CC1CN(C2CC(C)(C)NC(C)(C)C2)CCC1=O (stereo not drawn) | -5.84% | -0.43% | 1.05% | 96.7% | 100% | -0.505% | 5.32%
CCCc1[nH]nc2c1C(C1CCCCC1)C(C#N)=C(N)O2 (stereo not drawn) | -4.03% | -0.785% | -6.54% | 12.5% (active) | 21.4% (active) | 2.06% | 1.58%
COc1cccc(CN2CCNC(=O)C2CC(=O)O)c1OC (stereo not drawn) | -18.3% | -12.7% | -2.76% | 101% | 97% | 1.81% | 2.85%
O=C(c1cccc(S(=O)(=O)N2CCCC2)c1)c1cccc(S(=O)(=O)N2CCCC2)c1 | -6.99% | -7.98% | -1.22% | 60.7% | 56.5% | 1.09% | 5.82%
CCOC(=O)C1CCCN(Cc2nc(N)nc(Nc3ccccc3OC)n2)C1 (stereo not drawn) | -0.44% | -2.06% | -3.66% | 88.8% | 83.4% | 0.15% | 0.43%
O=C(c1ccccc1)N1CCN(C2CC(=O)N(CCc3ccccc3)C2=O)CC1 (stereo not drawn) | -3.21% | 4.64% | 1.3% | 96.8% | 100% | 2.52% | 4.98%
O=C(C1CCCN(S(=O)(=O)c2ccccc2)C1)N1CCCCCC1 (stereo not drawn) | -1.18% | 0% | -1.36% | 79.6% | 94.3% | 1.79% | 4.15%
Cn1c(NC(=O)CC(C)(C)C)cc(=O)n(C)c1=O | -2.31% | -7.82% | -0.07% | 104% | 105% | 3.15% | -1.17%
CCCCOC(=O)Nc1nc(CC(=O)OCC)cs1 | -1.73% | -4.89% | 1.05% | 92.2% | 95.7% | -0.45% | 1.89%
O=C(CN1CCOc2ccccc21)NC1CCN(Cc2ccccc2)CC1 | -5.57% | -4.21% | -3.28% | 77% | 85.5% | 3.18% | 5.65%
CCOC(=O)C(C)c1nn(C)c(=O)c2ccccc12 (stereo not drawn) | -3.15% | -5.69% | -2.34% | 97.4% | 92.7% | 1.42% | 1.72%
CCC(=O)c1ccc(OCC(O)CN2C(=O)NC(C)(C)C2=O)cc1 (stereo not drawn) | -3.58% | -3.1% | -0.53% | 100% | 92.8% | 1.6% | 1.09%
c1ccc2c(c1)CCCN2c1nc2ccccc2n2cnnc12 | -6.12% | -9.76% | -6.44% | 91.2% | 83.3% | 1.44% | 4.1%
N#Cc1c2n(c3c(-c4ccccc4)ncnc13)CCC2 | -12.9% | -11.2% | -2.25% | 104% | 98.7% | 2.73% | 3.93%
CCOc1ccccc1C1CC(c2ccc(F)cc2)Nc2nc(N)nn21 (stereo not drawn) | -2.63% | 6.8% | 1.61% | 89.2% | 90.1% | 0.785% | 2.07%
CC1CCCC(NC(=O)CN(C)S(=O)(=O)c2cccc3cccnc23)C1C (stereo not drawn) | -10.9% | -18.7% | -3.62% | 98.7% | 88.4% | 0.34% | 3.61%
CCOC(=O)C1CCN(c2cc(=O)n(Cc3ccc(F)cc3)c(=O)[nH]2)CC1 | -11% | -17.4% | -0.81% | 96.8% | 88.5% | 3.19% | 5.11%
CC(C)OC(=O)CSc1nnc(-c2ccc(Cl)cc2)n1N | -3.53% | -8.84% | -0.58% | 97.2% | 95.7% | 2.38% | 5.48%
O=C(Nc1ccccc1)OCC1CCCN2CCCCC12 (stereo not drawn) | -12.9% | -13.1% | -0.94% | 95.7% | 97.4% | 0.69% | 3.65%
COC(=O)Cn1c(=NC(=O)C2CC2)sc2c(C)cc(C)cc21 | -12.3% | -19% | -2.07% | 92.9% | 91.4% | 0.27% | 4.34%
CCOc1ccc(NC(=O)N(CCN(C)C)C(C)c2ccncc2)cc1 (stereo not drawn) | 2.97% | 4.26% | -1.59% | 85.6% | 90.2% | 1.05% | 1.38%
CSc1ccccc1NC(=O)c1cnc2scc(C)n2c1=O | -16.8% | 3.44% | -2.05% | 87.1% | 88.1% | 0.665% | 3.71%
CC(=O)c1ccc(NC(=O)C2CCC(C)(C(=O)O)C2(C)C)cc1 (stereo not drawn) | -7.29% | -11.9% | -0.27% | 97.9% | 106% | 2.73% | 3.04%
Cc1ccc2c(c1)C1(C(=O)N2C)N2CC3(C)CN1CC(C)(C2)C3=O (stereo not drawn) | 6.63% | 0.76% | -2.2% | 99.1% | 99% | 1.27% | 0.11%
CCOC(=O)C(CCOc1cccc(CC)c1)C(=O)OCC | 4.28% | -17.2% | -2.61% | 89.5% | 87% | -0.12% | 2.13%

Compound | growth inhibition [1] | growth inhibition [2] | viability increase [3] | viability [4] | viability [5] | inhibition [6] | RAM network inhibition [7]
CCCN1Cc2cccc(C(=O)N3CCN(c4cc(Cl)ccc4C)CC3)c2C1=O | 1.4% | -10.8% | -0.17% | 70.5% | 66.7% | 0.375% | 1.65%
COc1cccc(C2NC(=O)NC(O)(C(F)(F)F)C2C(=O)c2cccnc2)c1OC (stereo not drawn) | 2.02% | -2.12% | 0.64% | 109% | 98.9% | 1.14% | 0.92%
Cc1cc(C)c(NC(=O)CSc2nnc(-c3ccncc3)n2Cc2ccco2)c(Cl)c1 | 6.26% | 12.8% | -0.79% | 98% | 93.1% | 1.79% | 6.08%
O=C(CN1CCOc2ccccc21)N1CCC(Cc2ccccc2)CC1 | -3.59% | 21.2% | -3.42% | 88% | 95.1% | 1.46% | 8.63%
COc1ccc(Cl)cc1NC(=O)c1nc2nc(C)cc(C(F)F)n2n1 | -3.76% | -10.8% | -4.12% | 94.4% | 88.4% | 2.35% | 2.1%
Cc1cc(C)cc(NC(=O)CSc2nnc(-c3ccccc3)n2N)c1 | 5.25% | 7.08% | -3.11% | 98.1% | 97.1% | 2.74% | 4.66%
Cn1c(=O)oc2cc(S(=O)(=O)N3CCC(C(=O)N4CCN(c5ccccc5)CC4)CC3)ccc21 | 0.31% | 3.94% | -2.78% | 94.6% | 93.1% | -0.21% | 7.13%
COc1ccc(NC(=O)c2cc3c(=O)n(C)c4ccccc4c3n2C)cc1OC | -0.735% | -6.07% | -5.17% | 93.8% | 80.9% | 2.05% | 5.74%
COc1cccc(C2CC(=O)NC(SC)=C2C#N)c1 (stereo not drawn) | -1.85% | -4.75% | -2.47% | 98.7% | 95.7% | -0.015% | 2.87%
c1ccc2c(c1)CCN(CCCNc1nc3ccccc3n3cnnc13)C2 | -9.84% | -12.9% | -4.17% | 91.3% | 97.1% | 1.18% | -1.09%
COc1ccccc1OCC(=O)Nc1ccc(S(=O)(=O)N2CCCCCC2)cc1 | -10.1% | -4.95% | 0.4% | 83.1% | 82.1% | 2.08% | 10.1%
CCN(CC)Cc1c(O)ccc2c(-c3ccccc3)cc(=O)oc12 | -5.29% | -1.64% | -1.73% | 94.3% | 94.7% | 1.23% | 1.08%
CCOC(=O)N1CCC(NC(=O)c2ccc(NC(=O)C3CCCO3)cc2)CC1 (stereo not drawn) | -10.8% | -9.25% | 0.49% | 97.8% | 105% | 1.09% | -0.36%
Cc1cc(C(=O)NCC2CCCO2)n(-c2ccccc2)n1 (stereo not drawn) | -0.68% | -2.33% | -1.22% | 100% | 103% | 0.28% | 2.07%
Cn1c(=O)c2c(nc(SCc3cc4c(cc3Cl)OCO4)n2C)n(C)c1=O | -5.9% | -0.11% | -0.21% | 99.6% | 100% | 1.15% | 5.36%
Cc1ccsc1-c1nc(CSCC(=O)N2CCN(c3ccccc3)CC2)c(C)o1 | -4.56% | 26.6% | -3.18% | 61.6% | 65.6% | 0.75% | 7.89%
O=C(Sc1nnc(-c2ccccc2)o1)N1c2ccccc2Sc2ccccc21 | 15.4% | 21.9% | -4.17% | 85.1% | 89.7% | 2.49% | 3.79%
CCn1c(=O)cc(O)c2ccccc21 | 1.77% | -10.1% | -1.68% | 99% | 94% | 2.01% | 1.28%
COc1cccc(C2CC(c3ccc(C(C)C)cc3)n3nc(N)nc3N2)c1 (stereo not drawn) | -2.39% | 3.09% | 0.91% | 97.1% | 95.7% | 1.5% | 3.94%
O=C(c1cc2c(ccc3ccccc32)oc1=O)N1CCN(CCO)CC1 | -9.81% | -3.65% | -2.23% | 88.8% | 93.7% | 3.29% | -1.69%
Nc1sc2c(c1C(=O)NC1CCS(=O)(=O)C1)CCCC2 (stereo not drawn) | -5.31% | -3.38% | 0.13% | 93.3% | 99.1% | 1.67% | 3.3%
COc1cc(C2C(C(=O)Nc3ccccc3OC)=C(C)Nc3ncnn32)ccc1O (stereo not drawn) | -14.3% | 14.1% | -2.38% | 100% | 95.3% | 1.42% | -0.99%
CCCOc1ccc2ccccc2c1/C=N/n1c(C)nnc1-n1nc(C)cc1C | -5.19% | 1.04% | -4.98% | 18.6% (active) | 19.6% (active) | -0.29% | -2.3%
CCCCCOc1ccc(NC(=O)CCCC(=O)O)cc1 | -3.13% | 2.42% | -0.75% | 91.1% | 97.8% | -0.545% | 1.02%
